Measured values as given in paper PMC7111624 (Phytochemistry, 2016).

Tests used:
HK2 = assay: Western blot expression level in U87-MG cells: HK2; assay type: cell-based, human; conditions: 10 µM, 48 h (Fig. S83)
Outline: (§1)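 U87-MG cells were treated for 48 h with test compound (5 or 10 μM) or left untreated as control. Protein was extracted and analysed by western blot, with β-actin as internal loading control.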

PKM2 = assay: Western blot expression level in U87-MG cells: PKM2; assay type: cell-based, human; conditions: 10 µM, 48 h (Fig. S83)
Outline: as §1

GLS = assay: Western blot expression level in U87-MG cells: GLS; assay type: cell-based, human; conditions: 10 µM, 48 h (Fig. S83)
Outline: as §1

FASN = assay: Western blot expression level in U87-MG cells: FASN; assay type: cell-based, human; conditions: 10 µM, 48 h (Fig. S83)
Outline: as §1

human erythrocytes = assay: Intracellular K+ uptake in erythrocytes; assay type: cell-based; conditions: 90 min
Outline: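 Fresh human blood was spun at 660 g for 10 min at 4 °C. Erythrocytes were washed three times in GNS buffer (50 g/L glucose, 9 g/L NaCl) and made into a 50% suspension. Cells were treated with test compound in isotonic KCl for 90 min at 37 °C, with a positive control ionophore, then stopped on ice. They were washed five times in cold GNS, haemolysed in water overnight, and digested in HNO3/HClO4. K+ was measured by atomic absorption against a KCl calibration curve.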

U251 = assay: SRB proliferation assay, U251 glioma cells; assay type: cell-based, human; conditions: HA vs U251
Outline: (§2)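 Each ratio is the IC50 in normal human astrocytes divided by the IC50 in the glioma line. Glioma IC50 came from an SRB proliferation assay after 72 h of treatment across a concentration series. Doxorubicin was the positive control and untreated cells the negative control. Values are means ± S.D.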

U87-MG = assay: SRB proliferation assay, U87-MG glioma cells; assay type: cell-based, human; conditions: HA vs U87-MG
Outline: as §2

SHG-44 = assay: SRB proliferation assay, SHG-44 glioma cells; assay type: cell-based, human; conditions: HA vs SHG-44
Outline: as §2

C6 = assay: SRB proliferation assay, C6 glioma cells; assay type: cell-based, rat; conditions: HA vs C6
Outline: as §2

human astrocytes (HA) = assay: Growth inhibition of normal human astrocytes; assay type: cell-based; conditions: Astrocyte, read-out: IC50, human astrocytes (HA)
U87-MG cells = assay: Cell cycle assay; assay type: cell-based, human; conditions: 0.8 μM, 12 h
U251 cells = assay: Cell cycle assay; assay type: cell-based, human; conditions: U251, 0.8 μM, 12 h

For `CC(C)[C@@H]1NC(=O)[C@H](C)OC(=O)[C@@H](C(C)C)NC(=O)[C@@H](C(C)C)OC(=O)[C@H](C(C)C)NC(=O)[C@H](C)OC(=O)[C@@H](C(C)C)NC(=O)[C@@H](C(C)C)OC(=O)[C@H](C(C)C)NC(=O)[C@H](C)OC(=O)[C@@H](C(C)C)NC(=O)[C@@H](C(C)C)OC1=O` [Compound 1, valinomycin], the “expression level of HK2” value (HK2) was “remarkably reduced expression levels”, the “expression level of PKM2” value (PKM2) was “little effect on the downregulation” and the “expression level of GLS” value (GLS) was “remarkably reduced expression levels”. For the same compound, the “expression level of FANS” value (FASN) was “remarkably reduced expression levels”, the “+ % increase of intracellular K+ = (Compound−CON)/CON × 100%” value (shortened to “+ % increase of intracellular K+ =”) (human erythrocytes; 0.01 μM) was 19.06% and the “K+ (intracellular, erythrocytes)” value (human erythrocytes; 0.01 μM) was 3.81 ± 0.01 mg/mL. For the same compound, the “+ % increase of intracellular K+ =” value (human erythrocytes; 0.05 μM) was 83.43%, the “K+ (intracellular, erythrocytes)” value (human erythrocytes; 0.05 μM) was 5.87 ± 0.00 mg/mL and the “+ % increase of intracellular K+ =” value (human erythrocytes; 0.1 μM) was 75.63%. For the same compound, the “K+ (intracellular, erythrocytes)” value (human erythrocytes; 0.1 μM) was 5.62 ± 0.01 mg/mL.

For `COc1cccc2c1C(=O)c1c(O)c3c(c(O)c1C2=O)C[C@@](O)(C(=O)CO)C[C@@H]3O[C@H]1C[C@H](N)[C@H](O)[C@H](C)O1` [Doxorubicin (DOX), Doxorubicin], the “Ratios of IC50HA/IC50GC, U251” value (U251) was 3, the “Ratios of IC50HA/IC50GC, U87-MG” value (U87-MG) was 22 and the “Ratios of IC50HA/IC50GC, SHG-44” value (SHG-44) was 5. For the same compound, the “Ratios of IC50HA/IC50GC, C6” value (C6) was 17, the IC50 (human astrocytes (HA)) was 8.7 ± 1.2 µM and the “G0/G1, percentage of cells” value (U87-MG cells) was 90.65%. The “G2/GM, percentage of cells” value (U87-MG cells) was 3.83%, the “S, percentage of cells” value (U87-MG cells) was 5.52% and the “Compound(G0/G1)−CON(G0/G1)” value (U87-MG cells; increase vs control) was 49.69%. For the same compound, the “G0/G1, percentage of cells” value (U251 cells) was 71.45%, the “G2/GM, percentage of cells” value (U251 cells) was 13.04% and the “S, percentage of cells” value (U251 cells) was 15.51%. The “Compound(G0/G1)−CON(G0/G1)” value (U251 cells; increase vs control) was 26.97%.
